The RNAGym collection of RNA variant scans (doi:10.1126/science.aae0568)
Variants at the floor of the assay were thinned out.

B1: tRNA (parent)
chain: GUUCCGUUGGCGUAAUGGUAACGCGUCUCCCUCCUAAGGAGAAGACUGCGGGUUCGAGUCCCGUACGGAACG

Variants of: B1
Test: yeast fitness relative to wild type (ratio to wild type); higher = fitter; tRNA-Arg(CCU), competitive growth, 37 C, YPD
Summary of the method: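 Variants of the tRNA-Arg(CCU) gene, chemically synthesised with a 3% per-site mutation rate at 69 sites, were placed at the native genomic locus in Saccharomyces cerevisiae. The pooled strains were competed in YPD at 37°C for 24 hours in six parallel replicates. Gene amplicons from the start population and from each end population were read by 100-nucleotide paired-end sequencing. Darwinian fitness relative to wild type came from changes in genotype frequencies; genotypes needed ≥ 100 starting reads, and estimates < 0.5 were set to 0.5.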

Point of comparison: C5G C24A, yeast fitness 0.96. Against it:
- U64A — higher, 0.972
- U26A C49G G67C — lower, ≤ 0.5
- U7G U13C C31U — lower, 0.903
- C22U C30G C61U A65C C66U — lower, ≤ 0.5
- G38U — higher, 1.01
- U32C A36C — lower, 0.756
- C29A C33G — lower, 0.616
- G44C C46G C55U — lower, ≤ 0.5
- G10A U35C G56A — lower, ≤ 0.5
- C5U A15C G23C — lower, ≤ 0.5
- G9A C34U C46A C62U — lower, 0.546
- A15C C27U C62U — lower, ≤ 0.5
- C4G C29G A37G — lower, 0.598
- U28G C31U A40C A57G — lower, 0.837
- G18A C22U C30U C33U A45C — lower, ≤ 0.5
- C5G C30G G56C C61U A65C — lower, 0.616
- C4A C11G U13G G25A C62U G63A — lower, ≤ 0.5
- C5G A14U U16C G18C U32A G58A — lower, 0.542
- A21C C34G G48C — lower, ≤ 0.5
- G10A C24A A43C C61U — lower, ≤ 0.5
- C31G U32C A37U — lower, ≤ 0.5
- U13G A40C C49G U53A — lower, ≤ 0.5
- C4G C11A A14U C22A C24G — lower, ≤ 0.5
- C5U A37G C62G G68C — lower, ≤ 0.5
- C31G A42U C62U — lower, 0.742
- U35A C62U — lower, 0.732
- A20G C24A A70U — lower, 0.546
- C4G C31A A42C — lower, ≤ 0.5
- C5U C27G C33G A42C U64A — lower, ≤ 0.5
- G48C C62A — lower, 0.771
- U3A C5U C46A — lower, 0.724
- U26G G48A A57U — lower, 0.598
- C11A C34G G50A — lower, 0.681
- G10C C31G A70U — lower, 0.569
- U3A G41C C66A — lower, 0.527
- C22A C24G G56C — lower, 0.786
- U3C A45U G51C — lower, 0.574
- G58A C66U G67U — lower, 0.543
- U2A U32A U64A A65U — lower, 0.581
- G6C C24A C46G — lower, 0.59
- G10A C22G C62U — lower, ≤ 0.5
- C11U U28C C29G G67A — lower, ≤ 0.5
- A37U G63A — lower, 0.642
- C4U U8C A36G A40C G44C — lower, ≤ 0.5
- U7A U16C G17A C29U C31A G58A — lower, ≤ 0.5
- A14G A15U — lower, 0.704
- C11U A14C C30G A40G C49A G68A — lower, 0.537
- C4U A21G C31G C34G — lower, 0.596
- G10C G25C U26C — lower, 0.526
- C5G C34G A40G G48C G63A C66U — lower, ≤ 0.5
- G10C A14C — lower, 0.61
- C31G C62G — lower, 0.827
- C11G A15C G38C C49G — lower, ≤ 0.5
- C34A A42G — lower, 0.676
- U2G C30A U35G G51C — lower, ≤ 0.5
- G10A C11A G38A G52C C61A — lower, ≤ 0.5
- C24U G41A C62A — lower, 0.605
- G6A A45C G58A — lower, 0.519
- C5U U35C — lower, 0.811
- A15U C22G C31U G50A — lower, ≤ 0.5
- C4A C55G — lower, 0.55
- G39A G63A — lower, 0.945
- G10A C29U C30G C34A U53C — lower, ≤ 0.5
- G67U — lower, 0.918
- C31G U35C C46U — lower, 0.582
- U3C U16G G18A A43C U53A — lower, ≤ 0.5
- C27G A65C A70C — lower, 0.53
- G10A A57G G68C — lower, ≤ 0.5
- C4U A21G C46A C62U — lower, 0.691
- G12C C60U A70C — lower, ≤ 0.5
- C4G C60G — lower, 0.615
- C5U U32C C49U — lower, 0.842
- G6A A15C C27A A43G — lower, 0.592
- C4A A20U A43U A57C — lower, ≤ 0.5
- U32A A42C — lower, 0.817
- C11G U59C — lower, 0.589
- C5A G17A A43U C55U — lower, ≤ 0.5
- C5U C11A C22G C55G C60G — higher, 0.997
- G23C A42U — lower, 0.65
- C11U A21C A42G — lower, 0.523
- U16A C30G G50A C60A — lower, 0.547
- C5A G39A U47A C55U G67A A69G — lower, ≤ 0.5
- C34U G58C A69U — lower, ≤ 0.5
